Data reported in PMC6198128 (Redox Biology, 2018).
Several values for one entry are separate records, joined by “and”; a condition that tells them apart may be missing. Equal values may be shown once. Read-outs that look alike come from different tables or passages of the source.

Columns and labels:
HL-60 cells [1] = assay type: cell-based, human; conditions: for effect of pretreatment on complex-induced apoptosis: HL-60, 2 h pretreatment (5 mM NAC or 5 µM inhibitor), then 4 µM complex for 48 h; for apoptotic cells (annexin V-FITC/PI): HL-60, 24 and 48 h, p < 0.05, DOX 2 µM, OXA 2.5 µM
[2] = tested on: non-cancer cells (MRC-5 and PBMC); test: Alamar blue cytotoxicity assay, non-cancer cells; assay type: cell-based, human; conditions: not cytotoxic at the concentrations tested, 72 h
How it was run: (§1)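 Human and mouse cell lines plus primary human PBMC (donor informed consent) grown in RPMI-1640 with 10% FBS, 2 mM L-glutamine and 50 μg/mL gentamycin at 37 °C, 5% CO2. Cells were mycoplasma-checked and >90% trypan-blue viable at start. Vehicle served as negative control; doxorubicin, oxaliplatin and piplartine were positive controls. Effect was taken as % of control absorbance, with IC50 and 95% CI from nonlinear regression.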

[3] = tested on: eight cancer cell lines (HL-60, K-562, HCT116, MCF-7, HepG2, HSC-3, SCC-9 and B16-F10); test: Alamar blue cytotoxicity assay, panel of cancer cell lines; assay type: cell-based; conditions: not cytotoxic at the concentrations tested, 72 h
How it was run: as §1

[4] = tested on: HL-60 (human promyelocytic leukemia); test: Alamar blue cytotoxicity assay, HL-60; assay type: cell-based; conditions: read-out: IC50 in µM
[5] = tested on: K-562 (human chronic myelogenous leukemia); test: Alamar blue cytotoxicity assay, K-562; assay type: cell-based; conditions: read-out: IC50 in µM
[6] = tested on: MRC-5 (human lung fibroblast); test: Alamar blue cytotoxicity assay, MRC-5; assay type: cell-based; conditions: read-out: IC50 in µM
[7] = tested on: HCT116 (human colon carcinoma); test: Alamar blue cytotoxicity assay, HCT116; assay type: cell-based; conditions: read-out: IC50 in µM
[8] = tested on: HSC-3 (human oral squamous cell carcinoma); test: Alamar blue cytotoxicity assay, HSC-3; assay type: cell-based; conditions: read-out: IC50 in µM
[9] = tested on: SCC-9 (human oral squamous cell carcinoma); test: Alamar blue cytotoxicity assay, SCC-9; assay type: cell-based; conditions: Homo sapiens, SCC-9, 72 h, read-out: IC50 in µM
[10] = tested on: PBMC (human peripheral blood mononuclear cells); test: Alamar blue cytotoxicity assay, PBMC; assay type: cell-based; conditions: 72 h, read-out: IC50 in µM
[11] = tested on: HepG2 (human hepatocellular carcinoma); test: Alamar blue cytotoxicity assay, HepG2; assay type: cell-based; conditions: read-out: IC50 in µM
[12] = tested on: MCF-7 (human breast carcinoma); test: Alamar blue cytotoxicity assay, MCF-7; assay type: cell-based; conditions: read-out: IC50 in µM
B16-F10 (mouse melanoma) = test: Alamar blue cytotoxicity assay, B16-F10; assay type: cell-based; conditions: read-out: IC50 in µM
HL-60 cells [13] = test: Internucleosomal DNA fragmentation and cell cycle distribution; assay type: cell-based, human
How it was run: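 After 24 or 48 h treatment, HL-60 cells were permeabilized and stained with propidium iodide, and DNA content was measured by flow cytometry. 10^4 events were recorded per sample with debris excluded. Sub-G0/G1 was taken as internucleosomal DNA fragmentation, alongside G0/G1, S and G2/M fractions. Doxorubicin and oxaliplatin were positive controls; ANOVA with Student–Newman–Keuls test.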

calf thymus DNA (ctDNA) = test: DNA intercalation assay; assay type: binding; conditions: cell-free, 15 µg/mL ctDNA, 1.5 µM ethidium bromide; complex 5, 10 and 20 µM; doxorubicin 10 µM
How it was run: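 Ethidium bromide displacement from calf thymus DNA in saline: 15 µg/mL ctDNA, 1.5 µM ethidium bromide, test compound at 5, 10 and 20 µM. Vehicle (0.1% DMSO) was the negative control and doxorubicin (10 µM) the positive control. Fluorescence was read at excitation 320 nm and emission 600 nm. Lower fluorescence was taken as intercalation.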

caspase-3 in HL-60 cells = test: Caspase-3 colorimetric activation assay; assay type: cell-based, human; conditions: HL-60, DEVD-pNA substrate, 48 h, p < 0.05; DOX 2 µM
How it was run: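 HL-60 cells were treated with test compound and lysed, and caspase-3 activity was read with a colorimetric kit using DEVD-pNA substrate, with absorbance at 405 nm. Total protein was measured by Bradford, and activity was expressed as specific activity per 10 mg protein. Data are mean ± S.E.M., with ANOVA and Student–Newman–Keuls test (p < 0.05) against vehicle.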

HL-60 cells [14] = test: Morphological analysis; assay type: cell-based, human; conditions: 24 and 48 h, DOX 2 µM, OXA 2.5 µM; for cell morphology: HL-60, May-Grunwald-Giemsa; for forward light scatter (FSC) / side scatter (SCC): HL-60, flow cytometry
How it was run: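 HL-60 cells were treated for 24 and 48 h, then stained with May-Grunwald-Giemsa and examined by light microscopy. In parallel, forward and side light scatter were quantified by flow cytometry, recording 10^4 events per sample with debris excluded. Vehicle was the negative control, with doxorubicin and oxaliplatin as positive controls.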

HL-60 cells [15] = assay type: cell-based, human
HL-60 cells [16] = test: Mitochondrial transmembrane potential; assay type: cell-based, human; conditions: HL-60, rhodamine 123, 24 h, p < 0.05; DOX 2 µM, OXA 2.5 µM
How it was run: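 HL-60 cells were grown in RPMI-1640 with 10% FBS, 2 mM L-glutamine and 50 µg/mL gentamycin at 37 °C, 5% CO2. After treatment, cells were loaded with rhodamine 123 (5 µg/mL) for 15 min at 37 °C in the dark and washed in saline.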

[17] = HL-60, 2 µM, 24 h of incubation
[18] = HL-60, 2 µM, 48 h of incubation
[19] = HL-60, 2.5 µM, 24 h of incubation
[20] = HL-60, 2.5 µM, 48 h of incubation

| Structure (SMILES) | effect of pretreatment on complex-induced apoptosis (HL-60 cells [1]) | IC50 ([4]; Homo sapiens, HL-60, 72 h) [µM] | IC50 ([5]; Homo sapiens, K562, 72 h) [µM] | IC50 ([6]; Homo sapiens, MRC5, 72 h) [µM] | IC50 ([7]; Homo sapiens, HCT-116, 72 h) [µM] | IC50 ([8]; Homo sapiens, HSC-3, 72 h) [µM] | IC50 [9] [µM] | IC50 ([10]; Homo sapiens, PBMC) [µM] | IC50 ([11]; Homo sapiens, HepG2, 72 h) [µM] | IC50 ([12]; Homo sapiens, MCF7, 72 h) [µM] | IC50 (B16-F10 (mouse melanoma); Mus musculus, B16-F10, 72 h) [µM] | apoptotic cells (annexin V-FITC/PI) (HL-60 cells [1]) | cell morphology (HL-60 cells [14]) | forward light scatter (FSC) (HL-60 cells [14]) | side scatter (SCC) (HL-60 cells [14]) | reduction of the number of viable cells (HL-60 cells [15]) | mitochondrial transmembrane potential (HL-60 cells [16]) | other results |
| --- | --- | --- | --- | --- | --- | --- | --- | --- | --- | --- | --- | --- | --- | --- | --- | --- | --- | --- |
| N#CC(=C(/N)Sc1ccccc1N)/C(C#N)=C(/N)Sc1ccccc1N [U-0126] | reduced the complex-induced apoptosis | – | – | – | – | – | – | – | – | – | – | – | – | – | – | – | – | – |
| [Cl][Pt][Cl].c1ccc(P(c2ccccc2)c2ccccc2)cc1.c1ccc(P(c2ccccc2)c2ccccc2)cc1 [cis-[PtCl2(PPh3)2]] | – | – | – | – | – | – | – | – | – | – | – | – | – | – | – | – | – | IC50 [2]: > 31.6 µM; IC50 [3]: > 31.6 µM |
| COc1cc(/C=C/C(=O)N2CCC=CC2=O)cc(OC)c1OC [PIP, Piplartine] | – | 14.1 | 18.6 | 17.3 | 5.4 | 14.1 | 16.5 | 34.2 | 6.3 | 10.3 | 10.6 | – | – | – | – | – | – | – |
| COc1cccc2c1C(=O)c1c(O)c3c(c(O)c1C2=O)C[C@@](O)(C(=O)CO)C[C@@H]3O[C@H]1C[C@H](N)[C@H](O)[C@H](C)O1 [DOX, Doxorubicin] | – | 0.3 | 0.3 | 1.5 | 0.1 | 0.3 | 0.5 | 5.1 | 0.1 | 1.1 | 0.1 | increase in apoptotic cells | cell shrinkage, chromatin condensation and nuclear fragmentation | decrease in FSC | transient increase in SCC | 57.1% and 87.9% | reduced the mitochondrial transmembrane potential | DNA content (%) G0/G1 (HL-60 cells [13]; [17]): 19.9 ± 2.5 %; DNA content (%) G2/M (HL-60 cells [13]; [17]): 8.9 ± 1.5%; DNA content (%) S (HL-60 cells [13]; [17]): 6.6 ± 1.6 %; DNA content (%) Sub-G0/G1 (HL-60 cells [13]; [17]): 57.2 ± 2.5 %; DNA content (%) G0/G1 (HL-60 cells [13]; [18]): 21.9 ± 3.0 %; DNA content (%) G2/M (HL-60 cells [13]; [18]): 3.8 ± 0.9 %; DNA content (%) S (HL-60 cells [13]; [18]): 6.5 ± 0.6 %; DNA content (%) Sub-G0/G1 (HL-60 cells [13]; [18]): 65.5 ± 2.8 %; ethidium bromide fluorescence (displacement from ctDNA) (calf thymus DNA (ctDNA)): reduced the fluorescence intensity of ethidium bromide; caspase-3 activation (caspase-3 in HL-60 cells): caused caspase-3 activation |
| O=C1[O][Pt]2([NH][C@@H]3CCCC[C@H]3[NH]2)[O]C1=O [OXA, oxaliplatin] | – | – | – | – | – | – | – | – | – | – | – | increase in apoptotic cells | cell shrinkage, chromatin condensation and nuclear fragmentation | decrease in FSC | transient increase in SCC | 35.6% and 67.7% | reduced the mitochondrial transmembrane potential | IC50 ([4]; HL-60, alamar blue, 72 h): 0.6 µM; IC50 ([5]; K-562, alamar blue, 72 h): 1 µM; DNA content (%) G0/G1 (HL-60 cells [13]; [19]): 29.1 ± 2.4 %; DNA content (%) G2/M (HL-60 cells [13]; [19]): 28.1 ± 2.6 %; DNA content (%) S (HL-60 cells [13]; [19]): 12.6 ± 2.5%; DNA content (%) Sub-G0/G1 (HL-60 cells [13]; [19]): 20.7 ± 2.9 %; DNA content (%) G0/G1 (HL-60 cells [13]; [20]): 42.9 ± 2.8%; DNA content (%) G2/M (HL-60 cells [13]; [20]): 23.4 ± 2.6 %; DNA content (%) S (HL-60 cells [13]; [20]): 13.2 ± 0.8%; DNA content (%) Sub-G0/G1 (HL-60 cells [13]; [20]): 24.8 ± 1.9 %; cell cycle effect (HL-60 cells [13]; HL-60, 2.5 µM, p < 0.05): cell cycle arrest at the phase G2/M; IC50 ([6]; MRC-5 non-cancer cells, alamar blue, 72 h): 1.3 µM; IC50 ([7]; HCT116, alamar blue, 72 h): 4.1 µM; IC50 ([8]; HSC-3, alamar blue, 72 h): 3.1 µM; IC50 ([10]; PBMC non-cancer cells, alamar blue): 9.4 µM; IC50 ([11]; HepG2, alamar blue, 72 h): 2.2 µM; IC50 ([12]; MCF-7, alamar blue, 72 h): 5.7 µM; IC50 (B16-F10 (mouse melanoma); B16-F10, alamar blue, 72 h): 2.2 µM |
| O=[N+]([O-])c1ccc(-c2nc(-c3ccncc3)c(-c3ccc(F)cc3)[nH]2)cc1 [PD 169316] | reduced the complex-induced apoptosis | – | – | – | – | – | – | – | – | – | – | – | – | – | – | – | – | – |
